# From ChEMBL document CHEMBL1909619, “Synthesis and Toll-like receptor 4 (TLR4) activity of phosphatidylinositol dimannoside analogues” (J Med Chem, 2011)
# Calls of active or inactive are those of the source. No cut-off for these calls is given here.
# Tests used:
# [1] = target: T1, Toll-like receptor 4 (Mus musculus) (UniProt Q9QUK6); assay: Enhancement of LPS-induced TLR4 activation in mouse peritoneal macrophages assessed as IL-6 production at 0.6 to 19.2 uM after 18 hrs by ELISA
# T1 sequence (whole entry): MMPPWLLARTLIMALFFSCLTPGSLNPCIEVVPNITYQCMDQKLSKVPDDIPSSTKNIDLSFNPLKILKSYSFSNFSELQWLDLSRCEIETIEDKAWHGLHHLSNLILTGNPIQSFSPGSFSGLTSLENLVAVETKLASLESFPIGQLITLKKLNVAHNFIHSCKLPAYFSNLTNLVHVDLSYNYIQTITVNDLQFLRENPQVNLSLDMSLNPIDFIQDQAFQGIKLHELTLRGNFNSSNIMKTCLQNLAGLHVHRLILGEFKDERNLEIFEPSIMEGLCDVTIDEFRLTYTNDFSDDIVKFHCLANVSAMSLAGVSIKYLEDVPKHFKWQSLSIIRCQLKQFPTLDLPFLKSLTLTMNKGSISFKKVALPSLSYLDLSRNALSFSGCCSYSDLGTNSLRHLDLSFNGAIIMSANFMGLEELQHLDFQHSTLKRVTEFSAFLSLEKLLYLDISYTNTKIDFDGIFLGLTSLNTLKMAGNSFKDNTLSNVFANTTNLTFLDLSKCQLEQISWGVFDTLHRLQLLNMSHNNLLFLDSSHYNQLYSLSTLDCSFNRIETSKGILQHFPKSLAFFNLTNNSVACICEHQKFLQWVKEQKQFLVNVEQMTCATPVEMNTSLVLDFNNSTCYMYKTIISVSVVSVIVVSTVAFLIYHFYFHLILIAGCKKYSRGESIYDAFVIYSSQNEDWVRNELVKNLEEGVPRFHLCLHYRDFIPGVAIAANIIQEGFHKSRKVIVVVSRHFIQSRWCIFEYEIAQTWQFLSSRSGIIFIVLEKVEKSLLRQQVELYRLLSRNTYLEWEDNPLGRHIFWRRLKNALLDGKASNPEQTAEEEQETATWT
# Procedure, shortened: (§1)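 Thioglycollate-elicited mouse peritoneal macrophages were plated at 2×10^5 cells/well in RPMI-1640 with 10% fetal calf serum and penicillin-streptomycin. They were incubated 18 h at 37°C, 5% CO2 with compound, with or without 10 ng/ml LPS. IL-6 in the supernatant was measured by ELISA. Data are representative of at least two replicate experiments, and significance was tested by ANOVA.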
# [2] = target: T1, Toll-like receptor 4 (Mus musculus); assay: Agonist activity at TLR4 in thioglycollate-elicited mouse peritoneal macrophages assessed as induction of IL-6 production in after 18 hrs by ELISA; format: functional; procedure, shortened: as §1
# [3] = Cytotoxicity against mouse peritoneal macrophages assessed as cell viability by trypan blue exclusion assay; format: cell-based; conditions: peritoneal macrophage cell
# Procedure, shortened: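 Thioglycollate-elicited mouse peritoneal macrophages were plated at 2×10^5 cells/well in supplemented RPMI-1640. They were exposed to compound, with or without 10 ng/ml LPS, for 18 h at 37°C, 5% CO2. Viability was then scored by trypan blue exclusion.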
# Toll-like receptor 4 = target: T2, Toll-like receptor 4 (Mus musculus, UniProt Q9QUK6); assay: (§2) Inhibition of LPS-induced TLR4 activation in thioglycollate-elicited mouse peritoneal macrophages assessed as inhibition of IL-6 production after 18 hrs by ELISA; procedure, shortened: as §1
# T2 sequence (Q9QUK6 whole entry): T1 sequence (whole entry)
# [4] = target: T1, Toll-like receptor 4 (Mus musculus); assay: as §2; procedure, shortened: as §1
# [5] = target: Toll-like receptor 4 (Homo sapiens) (UniProt O00206); assay: Partial agonist activity at TLR4 transfected in Sf9 insect cells assessed as inhibition of LPS-mediated sTLR4/MD2 homodimerization after 1 hr by native PAGE; format: functional, cell-based
# Sequence of Toll-like receptor 4 (Homo sapiens) (O00206 whole entry, the tested form may be a part): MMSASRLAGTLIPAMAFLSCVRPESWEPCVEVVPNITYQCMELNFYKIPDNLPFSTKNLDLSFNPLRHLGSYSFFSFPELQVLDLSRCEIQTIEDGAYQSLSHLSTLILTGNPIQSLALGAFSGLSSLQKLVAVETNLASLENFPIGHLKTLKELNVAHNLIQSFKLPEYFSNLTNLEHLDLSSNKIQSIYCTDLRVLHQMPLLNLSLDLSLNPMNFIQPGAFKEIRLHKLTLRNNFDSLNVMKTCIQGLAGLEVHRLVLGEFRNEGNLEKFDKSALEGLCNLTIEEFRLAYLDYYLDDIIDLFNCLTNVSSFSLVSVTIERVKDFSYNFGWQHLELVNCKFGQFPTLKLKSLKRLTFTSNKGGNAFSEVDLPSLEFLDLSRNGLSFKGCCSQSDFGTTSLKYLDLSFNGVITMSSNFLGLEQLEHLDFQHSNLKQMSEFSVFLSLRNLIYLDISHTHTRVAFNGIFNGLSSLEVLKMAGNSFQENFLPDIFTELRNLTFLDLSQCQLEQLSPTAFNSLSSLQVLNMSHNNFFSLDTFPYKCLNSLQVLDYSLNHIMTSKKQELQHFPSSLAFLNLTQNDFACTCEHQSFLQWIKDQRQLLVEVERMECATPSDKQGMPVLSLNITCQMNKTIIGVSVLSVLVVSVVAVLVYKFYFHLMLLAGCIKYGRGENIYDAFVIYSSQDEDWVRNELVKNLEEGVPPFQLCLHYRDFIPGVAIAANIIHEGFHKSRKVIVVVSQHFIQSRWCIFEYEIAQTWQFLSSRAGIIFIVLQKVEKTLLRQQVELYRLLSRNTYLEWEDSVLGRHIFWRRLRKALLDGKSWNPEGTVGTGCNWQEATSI
# Procedure, shortened: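 The sTLR4 ectodomain/MD-2 complex was co-expressed in Hi5 insect cells from baculovirus made in SF9 cells. It was purified by Ni-NTA and Strep-Tactin affinity, tag removal with thrombin, and size exclusion. After 1 h at room temperature, the mixture was resolved by native PAGE on a 4–20% gel at pH 8.8.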
# Sf9 [6] = assay: Competitive binding affinity at MD1 transfected in Sf9 insect cells after 1 hr by native PAGE in presence of LPS; format: cell-based
# Procedure, shortened: (§3)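 MD-1 was expressed by baculovirus and purified by Ni-NTA affinity, anion exchange and gel filtration. It was combined with compound and then LPS in 20 mM Hepes pH 7.4/150 mM NaCl. After 1 h at room temperature, the mixture was analysed by native PAGE on a 4–20% gradient gel at pH 8.8.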
# Macrophage = assay: Induction of IL-6 production in TLR4-deficient mouse macrophages; format: functional, cell-based
# Sf9 [7] = assay: Binding affinity at MD1 transfected in Sf9 insect cells after 1 hr by native PAGE; format: cell-based; procedure, shortened: as §3
SMILES,Activity [1],Activity [2],IC50 (Toll-like receptor 4),inhibition [4],Activity [5],Activity [3],Activity (Sf9 [6]),Activity (Macrophage),Activity (Sf9 [7])
CCCCCCCCCCCCCCCCO[C@H](COC(=O)CCCCCCCCCCCCCCC)COP(=O)(O)O[C@@H]1[C@H](O[C@H]2O[C@H](COC(=O)CCCCCCCCCCCCCCC)[C@@H](O)[C@H](O)[C@@H]2O)[C@H](O)[C@@H](O)[C@H](O)[C@H]1O[C@H]1O[C@H](CO)[C@@H](O)[C@H](O)[C@@H]1O,Active,275 pg/mL,,,,Non-toxic,,,
CCCCCCCCCCCCCCCCOC[C@H](COP(=O)(O)O[C@@H]1[C@H](O[C@H]2O[C@H](CO)[C@@H](O)[C@H](O)[C@@H]2O)[C@H](O)[C@@H](O)[C@H](O)[C@H]1O[C@H]1O[C@H](CO)[C@@H](O)[C@H](O)[C@@H]1O)OCCCCCCCCCCCCCCCC,,494 pg/mL,23.3 µM,,,Non-toxic,,,
CCCCCCCCCCCCCCCCO[C@H](COC(=O)CCCCCCCCCCCCCCC)COP(=O)(O)OC(CO[C@H]1O[C@H](CO)[C@@H](O)[C@H](O)[C@@H]1O)CO[C@H]1O[C@H](CO)[C@@H](O)[C@H](O)[C@@H]1O,,923 pg/mL,42.8 µM,,,Non-toxic,,,
CCCCCCCCCCCCCCCC(=O)OC[C@H](COP(=O)(O)OC(CO[C@H]1O[C@H](CO)[C@@H](O)[C@H](O)[C@@H]1O)CO[C@H]1O[C@H](CO)[C@@H](O)[C@H](O)[C@@H]1O)OC(=O)CCCCCCCCCCCCCCC,,143 pg/mL,12.9 µM,,,Non-toxic,,,

# Now from value to compound, other results behind:
Activity [1],Activity [2],IC50 (Toll-like receptor 4),inhibition [4],Activity [5],SMILES,Activity [3],Activity (Sf9 [6]),Activity (Macrophage),Activity (Sf9 [7])
,664 pg/mL,22.7 µM,,,CCCCCCCCCCCCCCCC(=O)N[C@H](COC(=O)CCCCCCCCCCCCCCC)COP(=O)(O)O[C@@H]1[C@H](O[C@H]2O[C@H](CO)[C@@H](O)[C@H](O)[C@@H]2O)[C@H](O)[C@@H](O)[C@H](O)[C@H]1O[C@H]1O[C@H](CO)[C@@H](O)[C@H](O)[C@@H]1O,Non-toxic,,,
,1460 pg/mL,30.3 µM,Dose-dependent effect,,CCCCCCCCCCCCCCCCO[C@H](COC(=O)CCCCCCCCCCCCCCC)COP(=O)(O)O[C@@H]1[C@H](O[C@H]2O[C@H](CO)[C@@H](O)[C@H](O)[C@@H]2O)[C@H](O)[C@@H](O)[C@H](O)[C@H]1O[C@H]1O[C@H](CO)[C@@H](O)[C@H](O)[C@@H]1O,Non-toxic,,,
,817 pg/mL,40.2 µM,,Active,CCCCCCCCCCCCCCCC(=O)OC[C@H](COP(=O)(O)O[C@@H]1[C@H](O[C@H]2O[C@H](CO)[C@@H](O)[C@H](O)[C@@H]2O)[C@H](O)[C@@H](O)[C@H](O)[C@H]1O[C@H]1O[C@H](CO)[C@@H](O)[C@H](O)[C@@H]1O)OC(=O)CCCCCCCCCCCCCCC,Non-toxic,Dose-dependent effect,inactive,Active
,1130 pg/mL,28.8 µM,,,CCCCCCCCCCCCCCCCOC[C@H](COP(=O)(O)O[C@@H]1[C@H](O[C@H]2O[C@H](CO)[C@@H](O)[C@H](O)[C@@H]2O)[C@H](O)[C@@H](O)[C@H](O)[C@H]1O[C@H]1O[C@H](CO)[C@@H](O)[C@H](O)[C@@H]1O)OC(=O)CCCCCCCCCCCCCCC,Non-toxic,,,
